The target in assay [1] is T1, Cannabinoid receptor 1 (Homo sapiens, UniProt P21554). The assay is described as follows: Agonist activity at human CB1 receptor expressed in CHO-K1 cells assessed as forskolin-induced cAMP accumulation after 1 hr. Type of assay: functional, cell-based. The essentials:
(§1)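 CHO-K1 cells (1000/well) expressing human CB1 or CB2 preincubated with compound 15 min at room temperature, then forskolin at EC70 added for a further 30 min at room temperature. cAMP measured by HTRF (d2-cAMP plus anti-cAMP-cryptate, final 1 h room temperature incubation). Values are the average of N = 1 to 3 results.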
(In general: cAMP levels reflect the balance of adenylyl cyclase and phosphodiesterase activity.)

The target of assay [2] is T2, Cannabinoid receptor 2 (Homo sapiens, UniProt P34972). Nature of the assay: Agonist activity at human CB2 receptor expressed in CHO-K1 cells assessed as forskolin-induced cAMP accumulation after 1 hr relative to control. It is filed as functional, cell-based. In a few lines: as §1
Assay [3] concerns the target T2, Cannabinoid receptor 2. Nature of the assay: Agonist activity at human CB2 receptor expressed in CHO-K1 cells assessed as forskolin-induced cAMP accumulation after 1 hr. Type of assay: functional, cell-based. In a few lines: as §1
For another assay, the species on record is Homo sapiens. Nature of the assay: Selectivity ratio of EC50 for human CB1 receptor to EC50 for human CB2 receptor.
The target of assay [4] is T1, Cannabinoid receptor 1. The assay is described as follows: Agonist activity at human CB1 receptor expressed in CHO-K1 cells assessed as forskolin-induced cAMP accumulation after 1 hr relative to control. Type of assay: functional, cell-based. In a few lines:
as §1

T2 sequence (P34972 whole entry): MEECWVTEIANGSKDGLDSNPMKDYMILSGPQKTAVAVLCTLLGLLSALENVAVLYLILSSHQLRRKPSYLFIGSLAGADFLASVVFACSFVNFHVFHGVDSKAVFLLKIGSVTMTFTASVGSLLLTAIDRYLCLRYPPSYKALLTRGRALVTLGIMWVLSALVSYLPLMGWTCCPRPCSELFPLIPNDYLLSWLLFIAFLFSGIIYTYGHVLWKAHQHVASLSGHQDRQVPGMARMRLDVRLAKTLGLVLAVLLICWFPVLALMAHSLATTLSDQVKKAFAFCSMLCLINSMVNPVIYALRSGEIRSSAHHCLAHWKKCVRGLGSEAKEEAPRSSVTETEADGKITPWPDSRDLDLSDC
T1 sequence (P21554 whole entry): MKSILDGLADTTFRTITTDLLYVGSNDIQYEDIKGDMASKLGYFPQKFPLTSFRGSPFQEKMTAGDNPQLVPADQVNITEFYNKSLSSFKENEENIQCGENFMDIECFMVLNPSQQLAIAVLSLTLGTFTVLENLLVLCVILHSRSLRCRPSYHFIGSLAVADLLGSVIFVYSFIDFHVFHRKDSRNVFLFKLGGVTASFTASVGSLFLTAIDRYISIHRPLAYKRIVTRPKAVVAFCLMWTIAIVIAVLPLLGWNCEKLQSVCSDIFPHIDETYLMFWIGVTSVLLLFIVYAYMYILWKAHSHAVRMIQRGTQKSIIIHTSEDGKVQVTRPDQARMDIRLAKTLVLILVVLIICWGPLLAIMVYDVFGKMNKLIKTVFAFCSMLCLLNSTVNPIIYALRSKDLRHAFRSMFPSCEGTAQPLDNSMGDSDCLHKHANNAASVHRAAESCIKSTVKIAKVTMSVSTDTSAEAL

`O=C(NCC(O)CO)c1nc2c(-c3ccccc3)cccc2[nH]1` (stereo not given): the EC50 at Cannabinoid receptor 1 [1] was > 17000 nM; on Cannabinoid receptor 2 [3], 6.3 nM. At Cannabinoid receptor 2 [2], the Emax came to 75%.

Consider `O=C(NCc1cccc(C(F)(F)F)c1)c1nc2c(-c3ccccc3)cccc2[nH]1`, for which the EC50 at Cannabinoid receptor 1 [1] is > 17000 nM; at Cannabinoid receptor 2 [3], 256 nM. The Emax at Cannabinoid receptor 2 [2] turned out to be 69%.

On to `O=C(NC1(CO)CCCCC1)c1nc2c(-c3ccccc3)cccc2[nH]1`, for which the EC50 was > 17000 nM on Cannabinoid receptor 1 [1] and 236 nM at Cannabinoid receptor 2 [3]. Further, on Cannabinoid receptor 2 [2], the Emax was determined as 82%.

For the compound `CCn1c(C(=O)NCc2cncnc2)nc2c(-c3ccccc3)cccc21`, the EC50 on Cannabinoid receptor 1 [1] was > 17000 nM; at Cannabinoid receptor 2 [3] it was 1100 nM. Moreover, the Emax on Cannabinoid receptor 2 [2] is 89%.

In the case of `O=C(NCc1ccccc1Cl)c1nc2c(-c3ccccc3)cccc2[nH]1`, the EC50 at Cannabinoid receptor 1 [1] was > 17000 nM; at Cannabinoid receptor 2 [3], 443 nM. The Emax at Cannabinoid receptor 2 [2] was found to be 64%.

In the case of `O=C(NCC1(CO)CCCC1)c1nc2c(-c3ccccc3)cccc2[nH]1`, the EC50 at Cannabinoid receptor 1 [1] was > 17000 nM; on Cannabinoid receptor 2 [3], 24.6 nM. The Emax at Cannabinoid receptor 2 [2] is 93%.

Consider `O=C(NCC1(CO)CCCC1)c1nc2c(-c3ccccc3)cccc2n1CC(F)(F)F`, for which the EC50 at Cannabinoid receptor 1 [1] and on Cannabinoid receptor 2 [3] was > 17000 nM in each case.

Take `O=C(NCc1cccc(Cl)c1)c1nc2c(-c3ccccc3)cccc2[nH]1`: the results for the EC50 at Cannabinoid receptor 1 [1] and at Cannabinoid receptor 2 [3] were > 17000 nM and 165 nM, respectively. The maximum response (Emax) on Cannabinoid receptor 2 [2] came out at 67%.

With `CC(C)(C)CNC(=O)c1nc2c(-c3ccccc3)cccc2[nH]1`, the Ratio EC50 in the assay filed under Homo sapiens was > 1160. Further, the EC50 is > 17000 nM at Cannabinoid receptor 1 [1] and 14.7 nM at Cannabinoid receptor 2 [3]. For the same compound, at Cannabinoid receptor 2 [2], the Emax is 95%.

Turning to `CCn1c(C(=O)NCc2ccccc2Cl)nc2c(-c3ccccc3)cccc21`, the Ratio EC50 in the assay filed under Homo sapiens came out at 92. Also, the figures for the EC50 at Cannabinoid receptor 1 [1] and at Cannabinoid receptor 2 [3] were 913 nM and 9.9 nM, respectively. For the same compound, the results for the Emax on Cannabinoid receptor 2 [2] and at Cannabinoid receptor 1 [4] were 101% and 87%, respectively.

As for `CC(C)(C)CNC(=O)c1nc2c(-c3ccccc3)cccc2n1CC(F)(F)F`, the EC50 on Cannabinoid receptor 1 [1] and on Cannabinoid receptor 2 [3] was > 17000 nM in each case.

With `O=C(NC12CC3CC(CC(C3)C1)C2)c1nc2c(-c3ccccc3)cccc2[nH]1`, in the assay listed under Homo sapiens, the Ratio EC50 was found to be 65. Further, the EC50 at Cannabinoid receptor 1 [1] was found to be 123 nM; at Cannabinoid receptor 2 [3] it was 1.9 nM. Moreover, the Emax on Cannabinoid receptor 2 [2] is 99%; on Cannabinoid receptor 1 [4], 100%.

In the case of `O=C(NCC1(CO)CCCCC1)c1nc2c(-c3ccccc3)cccc2n1CC(F)(F)F`, the results for the concentration for a half-maximal effect (EC50) on Cannabinoid receptor 1 [1] and on Cannabinoid receptor 2 [3] were > 17000 nM and 1970 nM, respectively. The Emax at Cannabinoid receptor 2 [2] was 45%.

On to `O=C(NC12CC3CC(CC(C3)C1)C2)c1nc(C(O)c2cccnc2)c2ccccn12` (racemic), for which the IC50 at Cannabinoid receptor 1 [1] was found to be 3880 nM; on Cannabinoid receptor 2 [3] it was 4.5 nM. Moreover, the Activity worked out at 88% at Cannabinoid receptor 2 [2] and 82% on Cannabinoid receptor 1 [4].

Regarding `CCn1c(C(=O)NCc2ccccc2F)nc2c(-c3ccccc3)cccc21`, the EC50 at Cannabinoid receptor 1 [1] is > 17000 nM; at Cannabinoid receptor 2 [3], 45 nM. Also, the Emax at Cannabinoid receptor 2 [2] was found to be 98%.

In the case of `CCn1c(C(=O)NCC(C)(C)C)nc2c(-c3ccccc3)cccc21`, the EC50 on Cannabinoid receptor 1 [1] came to 913 nM; on Cannabinoid receptor 2 [3] it was 490 nM. Moreover, the Emax at Cannabinoid receptor 2 [2] turned out to be 67%; on Cannabinoid receptor 1 [4], 87%.

Regarding `O=C(NCc1ccccc1)c1nc2c(-c3ccccc3)cccc2[nH]1`, the figures for the EC50 on Cannabinoid receptor 1 [1] and on Cannabinoid receptor 2 [3] were > 17000 nM and 991 nM, respectively. Besides, the Emax at Cannabinoid receptor 2 [2] came out at 64%.

Turning to `O=C(NCc1ccccc1F)c1nc2c(-c3ccccc3)cccc2[nH]1`, the EC50 is > 17000 nM at Cannabinoid receptor 1 [1] and 256 nM on Cannabinoid receptor 2 [3]. For the same compound, at Cannabinoid receptor 2 [2], the Emax came to 49%.

Regarding `O=C(NCC1(CO)CCCCC1)c1nc2c(-c3ccccc3)cccc2[nH]1`, the 50% effective concentration (EC50) on Cannabinoid receptor 1 [1] was > 17000 nM; on Cannabinoid receptor 2 [3] it was 43 nM. The Emax on Cannabinoid receptor 2 [2] stood at 92%.

`O=C(NCc1ncccc1F)c1nc2c(-c3ccccc3)cccc2[nH]1`: the EC50 on Cannabinoid receptor 1 [1] was > 17000 nM; at Cannabinoid receptor 2 [3], 1440 nM. For the same compound, the Emax at Cannabinoid receptor 2 [2] worked out at 39%.

Take `CCn1c(C(=O)NCC2(CO)CCCC2)nc2c(-c3ccccc3)cccc21`: the EC50 is > 17000 nM at Cannabinoid receptor 1 [1] and 1260 nM on Cannabinoid receptor 2 [3]. Also, the Emax on Cannabinoid receptor 2 [2] turned out to be 68%.

Consider `CCn1c(C(=O)NCc2cccc(Cl)c2)nc2c(-c3ccccc3)cccc21`, for which the Ratio EC50 in the assay filed under Homo sapiens was > 425. Besides, the EC50 on Cannabinoid receptor 1 [1] was > 17000 nM; on Cannabinoid receptor 2 [3], 40 nM. In addition, the Emax on Cannabinoid receptor 2 [2] came out at 87%.

Take `CCn1c(C(=O)NCc2ccc(C#N)cc2)nc2c(-c3ccccc3)cccc21`: the EC50 at Cannabinoid receptor 1 [1] is > 17000 nM; on Cannabinoid receptor 2 [3] it was 84 nM. The Emax on Cannabinoid receptor 2 [2] amounted to 99%.

The term EC50 denotes the concentration that produces a half-maximal response. The term Emax denotes the maximal effect, on the per cent scale that the assay sets. In general, IC50 refers to the concentration at which inhibition is half-maximal.
